The source of these data is ChEMBL document CHEMBL4266043, “Nuclear Factor Erythroid 2-Related Factor 2 Activating Triterpenoid Saponins from Camellia japonica Roots” (J Nat Prod, 2018).

Calls of active or inactive are those of the source. No cut-off for these calls is given here.

Common to all, as to assay type: cell-based
The target in data set [1] is T1, Nuclear factor erythroid 2-related factor 2 (Homo sapiens) (UniProt Q16236).
T1 sequence (whole entry): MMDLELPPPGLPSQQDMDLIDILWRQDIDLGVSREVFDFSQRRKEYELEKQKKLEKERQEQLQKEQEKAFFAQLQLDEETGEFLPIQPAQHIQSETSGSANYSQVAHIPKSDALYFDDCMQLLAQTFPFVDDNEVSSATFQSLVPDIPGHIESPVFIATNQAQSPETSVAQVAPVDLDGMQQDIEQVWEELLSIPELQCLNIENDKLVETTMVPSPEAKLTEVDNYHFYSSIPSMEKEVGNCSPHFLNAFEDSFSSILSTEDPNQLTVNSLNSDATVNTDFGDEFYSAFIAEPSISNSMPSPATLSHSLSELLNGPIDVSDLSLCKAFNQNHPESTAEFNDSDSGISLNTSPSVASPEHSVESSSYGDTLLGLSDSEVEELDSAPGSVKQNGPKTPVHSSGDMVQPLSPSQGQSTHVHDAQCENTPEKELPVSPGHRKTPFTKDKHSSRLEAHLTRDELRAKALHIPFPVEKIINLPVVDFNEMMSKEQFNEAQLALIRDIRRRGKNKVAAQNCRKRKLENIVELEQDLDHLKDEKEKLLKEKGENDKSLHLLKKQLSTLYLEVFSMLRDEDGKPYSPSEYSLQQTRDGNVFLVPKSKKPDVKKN
Description: Activation of Nrf2 in human HaCaT cells at 25 uM after 6 hrs by ARE-driven luciferase reporter gene assay relative to control. The essentials: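 Used HaCaT cells stably carrying 3xARE-luciferase, in RPMI 1640 with 10% FBS at 37 °C, 5% CO2, plated overnight. Exposure 6 h at 25 μM. Cells lysed in passive lysis buffer 15 min at room temperature. Luciferase read by kit and normalized to total protein, expressed versus vehicle. Mean ± SD from three independent experiments, t test.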
Background: Reporter assays use an easily measured gene product as a stand-in for the process of interest.

Data set [2] deals with HaCaT. Description: Cytotoxicity against human HaCaT cells assessed as decrease in cell viability at 3.125 to 25 uM after 24 hrs by MTT assay. The essentials: (§1)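 MTT assay on HaCaT cells (RPMI 1640, 10% FBS, 37 °C, 5% CO2), plated overnight, then exposed 24 h to 3.125–25 μM. MTT (5 mg/mL solution) added for 2 h, medium removed, formazan dissolved in DMSO and read at 570 nm. Viability given as percent, mean ± SD of three independent experiments.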
In general terms: Tetrazolium assays rely on reduction of a dye to a coloured formazan, in cell work by metabolically active cells.

The target of data set [3] is T1, Nuclear factor erythroid 2-related factor 2 (Homo sapiens). Description: Activation of Nrf2 in human HaCaT cells assessed as increase in nuclear Nrf2 accumulation at 25 uM after 6 hrs by Western blot analysis. In a few lines:
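HaCaT cells grown to 60−70% confluency, treated 6 h at 25 μM (vehicle DMSO 0.1%). Nuclear fraction obtained with M-PER lysis (10 min on ice), spin at 3000 rpm, pellet resuspended, sonicated, protein by BCA. 25 μg protein run on 10% SDS-PAGE, nitrocellulose transfer, milk block, anti-Nrf2 and histone H3 antibodies, HRP secondary, ECL detection.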
On the technique in general: In western blotting, separated proteins are transferred to a membrane and probed.

Data set [4] can be described thus: Cytotoxicity against human HaCaT cells assessed as cell viability at 25 uM after 24 hrs by MTT assay. The settings on record: read-out: Activity. The essentials: as §1

Take `C/C=C(/C)C(=O)O[C@H]1[C@H](OC(=O)C(C)CC)[C@]2(CO)[C@H](OC(C)=O)C[C@]3(C)C(=CC[C@@H]4[C@@]5(C)CC[C@H](O[C@@H]6O[C@H](C(=O)O)[C@@H](O)[C@H](O[C@@H]7OC[C@H](O)[C@H](O[C@@H]8O[C@@H](C)[C@H](O)[C@@H](O)[C@H]8O)[C@H]7O)[C@H]6O)[C@@](C)(CO)[C@@H]5CC[C@]43C)[C@@H]2CC1(C)C` (stereo not given in full): the result in data set [1] and in data set [3] was Active. In addition, the Activity result in data set [2] is “Non-Toxic”.

On to `C/C=C(/C)C(=O)O[C@H]1[C@H](OC(=O)CC(C)C)[C@]2(CO)[C@H](O)C[C@]3(C)C(=CC[C@@H]4[C@@]5(C)CC[C@H](O[C@@H]6O[C@H](C(=O)O)[C@@H](O)[C@H](O[C@@H]7OC[C@H](O)[C@H](O[C@@H]8O[C@@H](C)[C@H](O)[C@@H](O)[C@H]8O)[C@H]7O)[C@H]6O)[C@@](C)(CO)[C@@H]5CC[C@]43C)[C@@H]2CC1(C)C`, for which the viability at 24 h, 25 µM in data set [4] worked out at 69.7%. For the same compound, the result in data set [1] and in data set [3] was Active.

`C/C=C(/C)C(=O)O[C@H]1[C@H](OC(=O)C(C)CC)[C@]2(CO)[C@H](O)C[C@]3(C)C(=CC[C@@H]4[C@@]5(C)CC[C@H](O[C@@H]6O[C@H](C(=O)O)[C@@H](O)[C@H](O[C@@H]7OC[C@H](O)[C@H](O[C@@H]8O[C@@H](C)[C@H](O)[C@@H](O)[C@H]8O)[C@H]7O)[C@H]6O)[C@@](C)(CO)[C@@H]5CC[C@]43C)[C@@H]2CC1(C)C` (stereo not given in full): in data set [4], the viability at 24 h, 25 µM was found to be 72.7%. Also, the result in data set [1] and in data set [3] was Active.

Take `C/C=C(/C)C(=O)O[C@H]1[C@H](OC(=O)C(C)CC)[C@]2(CO)[C@H](O)[C@H](O)[C@]3(C)C(=CC[C@@H]4[C@@]5(C)CC[C@H](O[C@@H]6O[C@H](C(=O)O)[C@@H](O)[C@H](O[C@@H]7OC[C@H](O)[C@H](O[C@@H]8O[C@@H](C)[C@H](O)[C@@H](O)[C@H]8O)[C@H]7O)[C@H]6O)[C@@](C)(CO)[C@@H]5CC[C@]43C)[C@@H]2CC1(C)C` (stereo not given in full): the fold change (FC) in data set [1] worked out at 2. In addition, in data set [2], the Activity result is “Non-Toxic”. In addition, the outcome in data set [3] was Active.

As to `C/C=C(/C)C(=O)O[C@H]1[C@H](OC(=O)C(C)CC)[C@]2(CO)[C@H](O)[C@H](O)[C@]3(C)C(=CC[C@@H]4[C@@]5(C)CC[C@H](O[C@@H]6O[C@H](C(=O)O)[C@@H](O)[C@H](O[C@@H]7OC[C@H](O)[C@H](O[C@@H]8O[C@@H](C)[C@H](O)[C@@H](O)[C@H]8O)[C@H]7O)[C@H]6O)[C@@](C)(C=O)[C@@H]5CC[C@]43C)[C@@H]2CC1(C)C` (stereo not given in full), the outcome in data set [1] and in data set [3] was Active. In data set [2], the Activity result is “Non-Toxic”.

As for `C/C=C(/C)C(=O)O[C@H]1[C@H](OC(=O)CC(C)C)[C@]2(CO)[C@H](OC(C)=O)[C@H](OC(C)=O)[C@]3(C)C(=CC[C@@H]4[C@@]5(C)CC[C@H](O[C@@H]6O[C@H](C(=O)O)[C@@H](O)[C@H](O[C@@H]7OC[C@H](O)[C@H](O[C@@H]8O[C@@H](C)[C@H](O)[C@@H](O)[C@H]8O)[C@H]7O)[C@H]6O)[C@@](C)(CO)[C@@H]5CC[C@]43C)[C@@H]2CC1(C)C`, the result in data set [1] and in data set [3] was Active. For the same compound, the Activity entry in data set [2] is on record as “Non-Toxic”.

In turn, `C/C=C(/C)C(=O)O[C@H]1[C@H](OC(=O)/C(C)=C\C)[C@]2(CO)[C@H](O)[C@H](O)[C@]3(C)C(=CC[C@@H]4[C@@]5(C)CC[C@H](O[C@@H]6O[C@H](C(=O)O)[C@@H](O)[C@H](O[C@@H]7OC[C@H](O)[C@H](O[C@@H]8O[C@@H](C)[C@H](O)[C@@H](O)[C@H]8O)[C@H]7O)[C@H]6O)[C@@](C)(CO)[C@@H]5CC[C@]43C)[C@@H]2CC1(C)C` returned a fold change (FC) in data set [1] of 4. For the same compound, the Activity entry in data set [2] was “Non-Toxic”. Besides, the result in data set [3] was Active.

On to `C/C=C(/C)C(=O)O[C@H]1[C@H](OC(=O)CC(C)C)[C@]2(CO)[C@H](O)[C@H](O)[C@]3(C)C(=CC[C@@H]4[C@@]5(C)CC[C@H](O[C@@H]6O[C@H](C(=O)O)[C@@H](O)[C@H](O[C@@H]7OC[C@H](O)[C@H](O[C@@H]8O[C@@H](C)[C@H](O)[C@@H](O)[C@H]8O)[C@H]7O)[C@H]6O)[C@@](C)(C=O)[C@@H]5CC[C@]43C)[C@@H]2CC1(C)C`, for which the outcome in data set [1] and in data set [3] was Active. Further, in data set [2], the Activity result is recorded as “Non-Toxic”.

`CCC(C)C(=O)O[C@H]1[C@H](O)C(C)(C)C[C@H]2C3=CC[C@@H]4[C@@]5(C)CC[C@H](O[C@@H]6O[C@H](C(=O)O)[C@@H](O)[C@H](O[C@@H]7OC[C@H](O)[C@H](O[C@@H]8O[C@@H](C)[C@H](O)[C@@H](O)[C@H]8O)[C@H]7O)[C@H]6O)[C@@](C)(CO)[C@@H]5CC[C@@]4(C)[C@]3(C)[C@@H](OC(=O)CC(C)C)[C@@H](O)[C@]21CO` (stereo not given in full): the result in data set [1] and in data set [3] was Active. The Activity result in data set [2] is “Non-Toxic”.

`C/C=C(/C)C(=O)O[C@H]1[C@H](OC(=O)/C(C)=C/C)[C@]2(CO)[C@H](O)[C@H](O)[C@]3(C)C(=CC[C@@H]4[C@@]5(C)CC[C@H](O[C@@H]6O[C@H](C(=O)O)[C@@H](O)[C@H](O[C@@H]7OC[C@H](O)[C@H](O[C@@H]8O[C@@H](C)[C@H](O)[C@@H](O)[C@H]8O)[C@H]7O)[C@H]6O)[C@@](C)(CO)[C@@H]5CC[C@]43C)[C@@H]2CC1(C)C` came in with a fold change (FC) in data set [1] of 3. Also, in data set [2], the Activity result was “Non-Toxic”. Also, in data set [3], the outcome was Active.
